SUMO1 PPI mod = SUMO1-SIM interaction modulation. 360,000 tested, 0.33% active. inhibition, % at 20 µM. P63165. SUMO1 binding to a labelled peptide, TR-FRET, 1 h; in the data active means inhibition above about 37%
NadD inh = inhibitors of Staphylococcus aureus NadD. AID 602399. inhibition, % at 20 µM. purified NadD enzyme, colorimetric absorbance read-out. 360,000 tested, 0.78% active; in the data active means inhibition above about 26%
DNMT1 inh = blocks human DNA methyltransferase DNMT1. 360,000 tested, 0.83% active. DNMT1 molecular beacon, Hinp1I cleavage, fluorescence. inhibition (reported as % activation of signal), % at 10 µM. AID 588458; in the data active means inhibition above about 50%
LMPTP inh = LMPTP (human) inhibition; P24666; recombinant LMPTP-A, OMFP fluorogenic substrate, fluorescence intensity; inhibition, % at 20 µM; 360,000 tested, 0.22% active; AID 651560;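 active means compounds that cut the enzyme signal by at least half of the control window in the single-dose screen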;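 further: plate controls were DMSO wells with enzyme plus substrate for no effect and substrate without enzyme for full effect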
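Test system – LMPTP-A enzyme · Amount – LMPTP-A at 0.625 nM final in the reaction · Buffer or medium – Bis-Tris pH 6.0, DTT, detergent · Reagent – OMFP 400 µM · Doses – single 20 µM dose · Schedule – reaction 50 min, room temperature, dark · Detection – fluorescence intensity of OMFP turnover product · Evaluation – percent inhibition versus substrate-only and uninhibited controls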
Scp1 inh = inhibitors of human Scp-1 phosphatase. Q9GZU7. Recombinant Scp1, phosphopeptide, malachite green phosphate absorbance. inhibition, % at 20 µM. 340,000 tested, 0.88% active;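 active means inhibition above about 50% at 20 µM, limit read from the data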;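 further: plate controls were DMSO wells with enzyme for no effect and wells lacking enzyme for full effect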
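Test system: SCP-1 phosphatase catalytic domain, residues 76-261 | Compound dosing: One concentration, 20 µM, with 1.0% DMSO | Schedule: 45 min room-temperature reaction, 5 min colour, 30 min stabiliser | Detection: Absorbance at 630 nm | Read-out basis: % inhibition of SCP-1 phosphate liberation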
STEP block = blocks human striatal-enriched tyrosine phosphatase. P54829. recombinant STEP, OMFP fluorogenic substrate, fluorescence. inhibition, % at 20 µM. 360,000 tested, 0.25% active. AID 588621;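 active means inhibition at 20 µM, scaled per plate between control wells, above about 37%, limit read from the data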;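 further: 0% = DMSO with enzyme and substrate and 100% = substrate only without enzyme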
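Test system: STEP tyrosine phosphatase / Reagent: OMFP at 25 µM / Doses: 20 µM, 1% DMSO / Read-out: percent inhibition scaled to no-enzyme and uninhibited-enzyme controls, plate-pattern corrected / Detection: FITC-channel fluorescence of OMFP product / Medium: Bis-Tris buffer pH 6.0, 2.5 mM DTT, 0.005% Tween 20 / Schedule: 20 min at room temperature, dark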
Scp1 confirm = confirmation of human Scp-1 phosphatase inhibitors; inhibition, % at 20 µM; shares compounds with Scp1 inh; AID 540281; recombinant SCP-1 catalytic domain, phosphate release, malachite green absorbance; 2,500 tested, 61% active;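 further: plate controls were DMSO with enzyme for no effect and buffer wells lacking enzyme for full effect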
Scp-1 MG ctr = colorimetric interference in Scp-1 counter-screen; shares compounds with Scp1 inh; Colorimetric interference counterscreen, malachite green absorbance 630 nm; apparent inhibition (interference), % at 20 µM; 2,500 tested, under 10 active; AID 540313;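 further: compounds added after enzyme reaction finished so only phosphate colour detection is probed; plate controls were DMSO wells with completed Scp-1 reaction for no effect and substrate wells lacking enzyme for full effect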
Scp-1 Tm shift = binds human Scp-1, shifting its melting temperature. 1,500 tested, 25% active. shares compounds with Scp1 inh. thermal shift relative to vanadate control, % at 40 µM. Recombinant SCP1, Sypro Orange thermal shift Tm;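 active means substances whose mean melting-temperature shift, as a percentage of the reference inhibitor's shift, reaches about 5.3%, limit read from the data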;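 further: 0% = Tm of DMSO wells and 100% = Tm with sodium orthovanadate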
Starred values were filed as active, the others as inactive; nt = no result given. Shown are actives, neighbours in structure and some others; about 2.4% of the full set was active somewhere.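 How the source made its calls, unless noted: active means inhibition of at least 30% at 20 µM; inactive means the rest.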

SMILES	SUMO1 PPI mod	NadD inh	DNMT1 inh	LMPTP inh	Scp1 inh	STEP block	Scp1 confirm	Scp-1 MG ctr	Scp-1 Tm shift
C=CCOc1c(Br)cc(/C=N/n2c(CC)n[nH]c2=S)cc1Br	4.2	0.3	13.3	0.8	71.6*	1.6	-16.9	-16.4	nt
COc1ccc(NC(=O)c2csc3c2CCCCC3)c(OC)c1	-2.8	0.2	-1.6	0.8	-3.2	2.2	nt	nt	nt
Cc1ccc2c(nc3s/c(=C/c4cccs4)c(=O)n32)c1C	-2.3	7.1	33.3	1.5	22.1	1.9	nt	nt	nt
C[C@H](CO)N1C[C@H](C)[C@@H](CN(C)C(=O)Nc2ccccc2)Oc2ccc(NC(=O)Nc3ccccc3)cc2C1=O	5.5	13.5	-0.7	0.1	70.8*	-0.6	14.9	-11.2	nt
Cc1ccc(NC(=O)c2cc(-c3ccc(C)c(C)c3O)n[nH]2)cc1C	14.3	-0.9	15.4	19.6	98.5*	12.0	66.9*	-4.9	7.5*
Cn1cnc(C(=O)N2CCc3ccccc3C2)c1C(=O)N1CCc2ccccc2C1	-3.1	19.9	15.6	-0.2	95.3*	-1.9	83.3*	-17.5	-11.7
O=C(Nc1ccc2c(c1)C(=O)c1ccccc1-2)c1ccccc1	15.7	2.3	46.1	18.8	-12.4	0.3	nt	nt	nt
O=C(Nc1ccc2oc(-c3ccncc3)nc2c1)c1ccco1	22.9	8.7	-1.4	4.0	45.7	2.4	nt	nt	nt
COc1ccc(S(=O)(=O)NCCSC(C)(C)C)c(Cl)c1Cl	2.9	-3.7	-24.1	1.5	60.5*	-1.8	34.0*	-16.1	-20.1
COc1ccc(-c2cc(C(=O)NN)n(-c3ccccc3)n2)cc1	4.2	4.4	-7.8	-1.1	2.6	-0.7	nt	nt	nt
O=C(CCN1C(=O)/C(=C/c2ccc3c(c2)OCO3)SC1=S)Nc1cccc(C(=O)O)c1	-0.5	12.0	4.0	3.3	69.1*	7.4	77.7*	-9.0	10.8*
COc1ccc(C)cc1-n1nnnc1SC/C(O)=C(\C#N)c1nc2ccccc2[nH]1	0.8	6.1	-23.3	-0.2	4.7	-0.2	nt	nt	nt
CCSc1nnc(NC(=O)CSc2sc3c(O)cc(=O)[nH]c3c2C#N)s1	35.6	10.9	77.1*	61.6*	77.3*	29.9	49.1*	-13.1	12.9*
N=C(N)c1ccc(/C=C/c2ccc(C(=N)N)cc2O)cc1	77.8*	-10.1	-7.3	65.0*	-5.1	0.0	nt	nt	nt
CCOC(=O)CN1C(=O)N[C@@H](c2cccs2)C(C(=O)OC)=C1C	0.6	-7.2	2.8	-0.9	57.7*	3.0	-5.6	-8.7	nt
O=C(O)C1Cc2ccccc2CN1C(=O)COc1ccc(Br)cc1 (centres undefined)	19.9	-2.2	10.2	-1.1	53.1*	4.8	55.0*	-14.0	0.4
CCN(CC(=O)Nc1ccc(NC(C)=O)cc1)C(=O)c1oc2ccccc2c1C	-1.2	-1.7	15.6	0.5	3.7	0.7	nt	nt	nt
CC(C)C[C@@H](CN1CCCC1CN1C(=S)NC[C@@H]1Cc1ccccc1)N1C[C@H](Cc2ccc(O)cc2)N(CC2CCCCC2)C1=S (some centres undefined)	0.7	28.6	nt	1.3	nt	nt	nt	nt	nt
CCc1nc2ccc(C(=O)NCCCn3ccnc3)cn2c1N(C)Cc1ccc(OC)cc1	-1.2	0.2	1.1	4.5	nt	1.0	nt	nt	nt
COc1ccc(S(=O)(=O)NCCN2CCNC2=O)cc1OC	-4.7	5.0	4.7	1.3	-7.3	-1.7	0.8	-3.0	nt
O=C(O)c1ccc2c(=O)n(-c3ccccc3)c(=S)[nH]c2c1	-3.4	-2.5	2.1	-1.8	79.0*	-1.3	-9.3	-12.0	nt
